In general, EC50 refers to the concentration needed to bring the measured effect to its halfway point.

The results in this text go back to ChEMBL document CHEMBL1649354, “Bioactivity-guided isolation of GABA(A) receptor modulating constituents from the rhizomes of Actaea racemosa” (J Nat Prod, 2010).

What all share (format): cell-based
Experiment [1] relates to Oocyte. Put plainly: Allosteric modulation of alpha1beta2gamma2S GABAA receptor expressed in Xenopus laevis oocytes assessed as stimulation of GABA-induced chloride current at 100 uM by electrophysiology. The procedure, abridged: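 Two-microelectrode voltage clamp; GABA at EC3-10 (eliciting 3–10% of maximal current, determined at the start of each experiment). Test material applied for 1 min equilibration before GABA, then co-applied. Stimulation calculated as (I(GABA+Comp)/IGABA) − 1 at 100 µM, reported as %. Mean ± SE, n = 4–7 oocytes, at least two oocyte batches; oocytes with currents >3 µA discarded.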

Experiment [2] deals with Oocyte. As to the kind of experiment: Allosteric modulation of alpha1beta2gamma2S GABAA receptor expressed in Xenopus laevis oocytes assessed as stimulation of GABA-induced chloride current at 300 uM by electrophysiology. The procedure, abridged: (§1)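 Two-microelectrode voltage clamp of oocytes. GABA applied at EC3-10 (3-10% of maximal current), set at the start of each experiment. Compound pre-applied for 1 min before GABA. Enhancement taken as (I(GABA+Comp)/IGABA) - 1. Concentration-response data fitted to 1/[1 + (EC50/[Comp])nH]. Mean ± SE from ≥4 oocytes and ≥2 oocyte batches.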

Experiment [3] in a line: (§2) Allosteric modulation of alpha1beta2gamma2S GABAA receptor expressed in Xenopus laevis oocytes assessed as stimulation of GABA-induced chloride current by electrophysiology. The note with it: Oocyte. The procedure, abridged:
as §1

Experiment [4] deals with Oocyte. The description is as §2. The procedure, abridged: as §1

Each structure is given as a SMILES string.

In the case of `CC(=O)OC(C)(C)[C@H]1O[C@@]23O[C@H]1C[C@@H](C)[C@@H]2[C@@]1(C)CC[C@@]24C[C@@]25CC[C@H](O[C@@H]2OC[C@H](O)[C@H](O)[C@H]2O)C(C)(C)[C@@H]5CC[C@H]4[C@]1(C)[C@H]3O`, the values for the Activity with Oocyte [1], in the experiment with Oocyte [2] and with Oocyte [4] were 271%, 289% and “Dose-dependent effect”, respectively. In addition, in experiment [3], the EC50 came to 26 µM.

Consider `C[C@@H]1C[C@@H]2O[C@@]3(O[C@@H]2C(C)(C)O)[C@H](O)[C@@]2(C)[C@@H]4CC[C@H]5C(C)(C)[C@@H](O[C@@H]6OC[C@@H](O)[C@H](O)[C@H]6O)CC[C@@]56C[C@@]46CC[C@]2(C)[C@@H]13`, for which the Activity with Oocyte [1] was 189%; in the experiment on Oocyte [2], 256%; in the experiment on Oocyte [4], “Dose-dependent effect”. In experiment [3], the EC50 came to 28 µM.

With `CC(=O)O[C@H](C[C@@H](C)[C@H]1C(=O)[C@H](O)[C@@]2(C)[C@@H]3CC[C@H]4C(C)(C)[C@@H](O)CC[C@@]45C[C@@]35CC[C@]12C)[C@H]1OC1(C)C`, in the experiment with Oocyte [1], the Activity is 64%.

Consider `CC(=O)O[C@H](C[C@@H](C)[C@H]1C(=O)[C@H](O)[C@@]2(C)[C@@H]3CC[C@H]4C(C)(C)[C@@H](O[C@@H]5OC[C@@H](O)[C@H](O)[C@H]5O)CC[C@@]45C[C@@]35CC[C@]12C)[C@H]1OC1(C)C`, for which the Activity with Oocyte [1] is 1690%; in the experiment with Oocyte [2], 1950%; in the experiment with Oocyte [4] it was “Dose-dependent effect”. Further, the EC50 in experiment [3] amounted to 27 µM.

In the case of `CC(=O)O[C@@H]1C[C@@]23C[C@@]24CC[C@H](O[C@@H]2OC[C@@H](O)[C@H](O)[C@H]2O)C(C)(C)[C@@H]4CC[C@H]3[C@]2(C)C[C@@H]3O[C@]4(C[C@@H](C)[C@@H]3[C@@]12C)O[C@H](O)[C@@]1(C)O[C@@H]41` [ACTEIN], the values for the Activity in the experiment on Oocyte [1], in the experiment with Oocyte [2] and with Oocyte [4] were 305%, 378% and “Dose-dependent effect”, respectively. Further, the EC50 in experiment [3] was 36 µM.

Take `C[C@@H]1C[C@@H]2O[C@@]3(O[C@@H]2C(C)(C)O)[C@H](O)[C@@]2(C)[C@@H]4CC[C@H]5C(C)(C)[C@@H](O)CC[C@@]56C[C@@]46CC[C@]2(C)[C@@H]13`: the Activity in the experiment on Oocyte [1] was found to be 104%.

In the case of `CC(=O)O[C@@H]1C[C@@]23C[C@@]24CC[C@H](O)C(C)(C)[C@@H]4CC[C@H]3[C@]2(C)C[C@@H]3O[C@]4(C[C@@H](C)[C@@H]3[C@@]12C)O[C@H](O)[C@@]1(C)O[C@H]41`, the Activity with Oocyte [1] was determined as 126%.
